Results from ChEMBL document CHEMBL3734747, “Varioxiranols A-G and 19-O-Methyl-22-methoxypre-shamixanthone, PKS and Hybrid PKS-Derived Metabolites from a Sponge-Associated Emericella variecolor Fungus” (J Nat Prod, 2015).
The source made the active and inactive calls. The rule behind the calls is not given here.

Tests used:
HepG2 [1] = test: Inhibition of oleic acid-induced total cholesterol level in human HepG2 cells at 10 uM; format: functional, cell-based
Method in brief: (§1)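 HepG2 cells at 70–80% confluence exposed to 100 μM oleic acid in DMEM for 12 h, then compound at 10 μM plus 100 μM oleic acid for 6 h. Statin positive control. Intracellular total cholesterol and triglyceride measured with commercial kits. n = 3, experiment repeated in triplicate, mean ± SEM.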

HepG2 [2] = test: Inhibition of oleic acid-induced triglyceride level in human HepG2 cells at 10 uM; format: functional, cell-based; method in brief: as §1
HepG2 [3] = test: Inhibition of oleic acid-induced lipid accumulation in human HepG2 cells at 10 uM by oil red O staining analysis; format: functional, cell-based
Method in brief: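 HepG2 cells in DMEM with 10% FBS and penicillin/streptomycin, grown to 70–80% confluence, preloaded with 100 μM oleic acid for 12 h, then given compound at 10 μM in DMEM/100 μM oleic acid for another 6 h. Statin positive control and DMEM/oleic acid blank. Oil Red O staining read by spectrophotometry at 358 nm. n = 8, experiment repeated in triplicate, mean ± SEM.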

HepG2 [4] = test: Cytotoxicity against human HepG2 cells upto 100 uM by MTT assay; format: cell-based
HepG2 [5] = test: Decrease in acetyl-CoA carboxylase mRNA level in human HepG2 cells by RT-PCR analysis; format: functional, cell-based
HepG2 [6] = test: Decrease in fatty acid synthase mRNA level in human HepG2 cells by RT-PCR analysis; format: functional, cell-based
HepG2 [7] = test: Decrease in SREBP-1c mRNA level in human HepG2 cells by RT-PCR analysis; format: functional, cell-based

| Compound | inhibition (HepG2 [1]) | inhibition (HepG2 [2]) | inhibition (HepG2 [3]) | Activity (HepG2 [4]) | inhibition (HepG2 [5]) | inhibition (HepG2 [6]) | inhibition (HepG2 [7]) |
| --- | --- | --- | --- | --- | --- | --- | --- |
| CCC[C@H](O)[C@H](O)/C=C/c1cccc(OC)c1CO | inactive | Active | Active | Non-toxic |  |  |  |
| C=C(C)[C@H]1COc2c(C)cc(O)c(C(=O)c3c(O)ccc(CC=C(C)C)c3O)c2[C@@H]1O | Active | Active | Active | Non-toxic | Active | Active | Active |
| C/C=C/[C@H](O)[C@H](O)/C=C/c1cccc(OC)c1CO |  | inactive | Active | Non-toxic |  |  |  |
